Here are results for 30 sequences from the array DNA melting data of Ke et al. (doi:10.1101/2024.01.08.574731).

Data set [1] is described as follows: folding enthalpy; higher = less favourable; fluorescence melt of hairpins on a sequencing array, two-state fit. As to conditions: sodium 0.088 M. The procedure, abridged: (§1)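 Library hairpins on a sequenced MiSeq flow cell carried annealed Cy3 and quencher oligos, and their Cy3 fluorescence was imaged in 50 mM Na-HEPES pH 8.0 with 25 mM NaCl, in 2.5 °C steps up to 60 °C. Signals were normalised to Cy3 before quenching and to control constructs. Melting temperature and folding enthalpy were obtained from bootstrapped two-state fits, combined by inverse-variance weighting across four replicates, and the fitted temperatures were then raised by 9.35 °C to match UV melts.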

Data set [2] is described as follows: melting temperature; fluorescence melt of hairpins on a sequencing array, two-state fit, raised by 9.35 °C to match UV melts. The note with it: sodium 0.088 M. The procedure, abridged:
as §1

With GGCTCCCCGAAAGGGGCC (((..(((....)))))), the folding enthalpy in data set [1] is -12 kcal/mol. The Tm in data set [2] turned out to be 50.9 °C.

Turning to GCATTGGGAAACCAATGC (((((((....))))))), the folding enthalpy in data set [1] is -44.9 kcal/mol. For the same sequence, the Tm in data set [2] turned out to be 65.8 °C.

With GGATACGAAAGTATGTCC ((((((....)))..))), the folding enthalpy in data set [1] was -12.5 kcal/mol. For the same sequence, the Tm in data set [2] came to 30.1 °C.

Take GCGCACGGAAACGCGCAC (.((.((....)).)).): the folding enthalpy in data set [1] was -13.7 kcal/mol. Further, in data set [2], the Tm stood at 52.4 °C.

In the case of GGCCCCGAAAGGGCGGCC ((((((....)))..))), in data set [1], the folding enthalpy was -16.9 kcal/mol. In data set [2], the Tm came to 64.7 °C.

Turning to GCATAGCGAAAGCCCTGC (((..((....))..))), in data set [1], the folding enthalpy is -7.04 kcal/mol. Moreover, in data set [2], the Tm was determined as 29.5 °C.

Regarding GACCGTCCGAAAGGAGTC (((..(((....)))))), the folding enthalpy in data set [1] was -11.8 kcal/mol. Besides, the Tm in data set [2] is 28.6 °C.

For the sequence GGATAGACGAAAGTCTCC (((..(((....)))))), in data set [1], the folding enthalpy was -14.6 kcal/mol. The Tm in data set [2] was 33.6 °C.

Take GTTATAGGAAACTGTAAC ((((.((....)).)))): the folding enthalpy in data set [1] was -27.2 kcal/mol. The Tm in data set [2] came to 34 °C.

Take GTCAGTGAAAACTGAC ((((((....)))))): the folding enthalpy in data set [1] was -35.6 kcal/mol. Moreover, in data set [2], the Tm worked out at 60.5 °C.

On to GCCAGCGAAAGCTTGGC ((((((....))).))), for which the folding enthalpy in data set [1] was -27.4 kcal/mol. The Tm in data set [2] amounted to 63.9 °C.

For GATCCTGAGTAGGATC ((((((....)))))), in data set [1], the folding enthalpy is -37.9 kcal/mol. Moreover, the Tm in data set [2] came to 50.9 °C.

Regarding CATGAGAAATCATG (((((....))))), the folding enthalpy in data set [1] was -13.9 kcal/mol. For the same sequence, in data set [2], the Tm was determined as 43.9 °C.

Regarding GACAAAGGAAACTTTGCC (.(((((....))))).), in data set [1], the folding enthalpy was -21.6 kcal/mol. Besides, the Tm in data set [2] is 33.3 °C.

For the sequence GGGCATGGAAACATACCC (((.(((....))).))), the folding enthalpy in data set [1] is -31.8 kcal/mol. Also, the Tm in data set [2] was 44.1 °C.

Consider GGACAAACGAAAGTTTCC (((..(((....)))))), for which the folding enthalpy in data set [1] is -9.9 kcal/mol. The Tm in data set [2] came out at 25.4 °C.

For the sequence GAATTTGGAAACGAATTC (((((.(....).))))), in data set [1], the folding enthalpy was -35.8 kcal/mol. The Tm in data set [2] came to 38.8 °C.

As for CGGGCGGAAACGCTCCCG ((((((....)))..))), the folding enthalpy in data set [1] is -14.7 kcal/mol. Further, the Tm in data set [2] worked out at 48.1 °C.

For GAAGGCGGAAACACCTTC (((((.(....).))))), the folding enthalpy in data set [1] is -30.9 kcal/mol. The Tm in data set [2] turned out to be 42.7 °C.

Consider GATCATCACTATGATC ((((((....)))))), for which the folding enthalpy in data set [1] was -31.3 kcal/mol. Moreover, in data set [2], the Tm came out at 48.6 °C.

GGGCTCGGAAACGGGTCC ((.(.((....)).).)): the folding enthalpy in data set [1] was -34.5 kcal/mol. Moreover, in data set [2], the Tm was 48.6 °C.

In the case of GCGATCGTCGC ((((...)))), the folding enthalpy in data set [1] was -20.2 kcal/mol. Also, the Tm in data set [2] is 45.9 °C.

In the case of GGCCATGGAAACATAGCC (((.(((....))).))), in data set [1], the folding enthalpy is -31.5 kcal/mol. Further, the Tm in data set [2] was 40.8 °C.

With CGGAATCGGAAACGACCG (((..(((....)))))), the folding enthalpy in data set [1] was -16.6 kcal/mol. In data set [2], the Tm was found to be 35.3 °C.

Turning to GATGCCGAAAGGCTTATC ((((((....)))..))), the folding enthalpy in data set [1] was -6.76 kcal/mol. In data set [2], the Tm was found to be 31.5 °C.

GTGAGGACGAAAGTCCAC (((..(((....)))))): the folding enthalpy in data set [1] is -13.9 kcal/mol. The Tm in data set [2] came out at 47.9 °C.

As to CGGGCGGAAACGCTACCG ((((((....)))..))), in data set [1], the folding enthalpy was -24.3 kcal/mol. Also, in data set [2], the Tm worked out at 45.8 °C.

With GTATCCCGAAAGGGTAC (((.(((....)))))), the folding enthalpy in data set [1] was -17.9 kcal/mol. Besides, the Tm in data set [2] is 49 °C.

On to GCACTGCGAAAGCGCTGC (((..((....))..))), for which, in data set [1], the folding enthalpy is -20.6 kcal/mol. Besides, in data set [2], the Tm was 42.6 °C.

On to GATCATCCGATGATC ((((((...)))))), for which the folding enthalpy in data set [1] is -33.3 kcal/mol. Besides, the Tm in data set [2] came out at 46.8 °C.
